“Also recorded” adds a separate entry of the source.
Assays:
[1] = tested on: MEF-Bax/Bak^+/+ and MEF-Bax/Bak^−/− cell lines; experiment: Cytotoxicity in MEF-Bax/Bak+/+ versus MEF-Bax/Bak−/− cells; assay type: cell-based, murine
HeLa cells [2] = experiment: Whole cell uptake by ICP-MS; assay type: cell-based, human; conditions: 10 μM
In short: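 2 × 10^6 cells per 60 mm plate, grown overnight. Incubated 4 h in fresh medium containing 10 μM test compound. Washed three times with PBS, detached with trypsin and counted for per‑cell metal uptake.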

zebrafish embryos = experiment: Zebrafish embryo toxicity and viability analysis; assay type: in vivo, zebrafish (Danio rerio)
In short: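 Wild‑type embryos, ten per 5 mL E3. Test compound at final 20, 30 or 40 μM, diluted from a 5 mM DMSO stock; DMSO vehicle at 10 μL/mL. Exposure from 26 hpf to 72 hpf at 28 °C, then scored for viability and morphology.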

HeLa cells [3] = experiment: Trypan blue dye exclusion cell proliferation assay; assay type: cell-based, human
In short: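 HeLa seeded in 24‑well plates. Next day, some wells trypsinised, stained with trypan blue and live cells counted by hemocytometer as the 0 h value. Remaining wells left untreated or dosed at various concentrations. Viable cells counted at 24, 48, 72, 96 and 120 h and plotted against time.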

HeLa [4] = experiment: 24 h MTT assay, HeLa cells; assay type: cell-based, human; conditions: read-out: IC50/24h
In short: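 HeLa in DMEM with 10% FBS and 1% penicillin/streptomycin, 3 × 10^3 cells/well, grown overnight. Fresh DMSO stocks (Ru content confirmed by ICP‑MS) serially diluted in medium; final DMSO ≤0.1%. 24 h exposure, then MTT 0.5 mg/mL for 3 h. Formazan dissolved in DMSO, A570 read and normalised to untreated wells. IC50 taken from dose–response curves; ≥3 independent experiments of 3 or 6 replicates.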

[5] = tested on: IRE1α, ATF6, p-elF2α, unfolded proteins in HeLa cells; experiment: Western blot of polyubiquitinated proteins and ER-stress marker proteins; assay type: cell-based, human; conditions: 24 h
In short: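 HeLa cells, about 2 × 10^6 at 80–90% confluency, were treated for 24 h with test compound at 10, 20 or 40 μM, with celastrol as positive control. RIPA lysates with protease inhibitors were heated in Laemmli buffer (90 °C, 10 min), resolved on 10/12% SDS-PAGE and transferred to PVDF. Membranes were blocked in 2% milk and probed overnight at 4 °C with primary antibodies (1:1000), then with HRP secondary antibodies.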

HeLa [6] = experiment: MTT assay, 72 h continuous exposure, HeLa cells; assay type: cell-based, human
In short: (§1)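 Ovarian lines grown in RPMI with 10% FBS and 1% penicillin/streptomycin; A2780Cis kept on 2 μM cisplatin 3 days each week. HeLa grown in DMEM with the same supplements. 3 × 10^3 cells/well, overnight, then serial dilutions of DMSO stocks (final DMSO ≤0.1%); cisplatin stock in PBS. 72 h continuous exposure, MTT 0.5 mg/mL 3 h, formazan in DMSO, A570 normalised to untreated. IC50 from curves; ≥3 independent experiments.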

[7] = tested on: genomic DNA of HeLa cells; experiment: Metalation of genomic DNA, ICP-MS; assay type: cell-based, human; conditions: 20 μM, 24 h exposure
[8] = Stability in DMSO and aqueous media by 1H NMR; assay type: physicochemical; conditions: up to 48 h
In short: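 About 2 mM test compound in DMSO-d6 was mixed with 666 mM NaCl in D2O to give 100 mM NaCl final in DMSO/D2O (85/15, v/v). 1H NMR spectra were recorded at regular intervals up to 48 h.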

Cyclic voltammetry = assay type: physicochemical; conditions: acetonitrile, 0.1 M NEt4BF4
ER of HeLa cells = experiment: ER imaging of ER-RFP-labeled HeLa cells; assay type: cell-based, human
In short: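 HeLa cells transduced with a CellLight ER-RFP BacMam 2.0 construct, replated on glass-bottom dishes overnight, then treated with test compound (20 or 40 μM) for 8 h or 24 h. A platinum–ferrocene complex (40 μM) served as positive control. After PBS washes, confocal images were taken in phenol red-free medium (ex 543 nm, em 584–655 nm) at constant exposure.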

ΔΨm of HeLa cells = experiment: JC-1 mitochondrial membrane potential assay, flow cytometry; assay type: cell-based, human; conditions: 24 h, even at 1/4 × IC50/24h (10 μM)
[9] = tested on: mitochondria of HeLa cells; experiment: Metal content in isolated mitochondria, ICP-MS; assay type: cell-based, human; conditions: 20 μM, 24 h
A2780 [10] = experiment: 72 h crystal violet; assay type: cell-based, human; conditions: read-out: IC50 (CV assay) A2780; 72 h CV assay
In short: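 Seeding and dosing as for MTT: 3 × 10^3 cells/well, overnight, final DMSO ≤0.1%, 72 h exposure. Wells washed with PBS and fixed in 4% paraformaldehyde for 15 min. Crystal violet stained, dried, dissolved in 96% ethanol and A570 read. IC50 derived from dose–response curves.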

[11] = tested on: acidic vesicular organelles in HeLa cells; experiment: Acridine orange assay; assay type: cell-based, human; conditions: HeLa, 10, 20, 40 μM, 24 h
In short: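 HeLa cells in 35 mm dishes exposed to test compound at 10, 20 or 40 μM for 24 h, or rapamycin (1 μM, 24 h) as reference. Medium replaced with FBS-free medium containing 1 μM acridine orange for 25 min in the dark (37 °C, 5% CO2). Cells washed with PBS and overlaid with phenol red-free DMEM (4% FBS) for imaging.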

[12] = tested on: LC3-II/LC3-I in HeLa cells; experiment: Western blot of autophagy marker proteins; assay type: cell-based, human; conditions: 24 h
In short: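 ~2 million HeLa per 60 mm dish, grown to 80–90% confluency, then treated 24 h. Lysed in RIPA buffer with protease inhibitors. Membranes blocked with 2% skim milk in 0.1% Tween 20 for 30 min. Primary antibody 1:1000 overnight at 4 °C; HRP secondary antibody; LC3 forms detected.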

[13] = tested on: O2•− radicals in HeLa cells; experiment: Flow cytometric quantification of superoxide radicals with DHE probe; assay type: cell-based, human; conditions: 10 μM, 4 h
In short: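 HeLa seeded at 0.75 × 10^6 cells per six‑well plate well, grown overnight, then treated 4 h at 10 μM. Cells trypsinised, washed with ice‑cold PBS and spun at 1200 rpm, 5 min, 4 °C. Probe‑stained cells analysed by flow cytometry, approximately 20,000 cells per sample.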

A2780 [14] = experiment: MTT assay, 72 h continuous exposure, A2780 cells; assay type: cell-based, human
In short: as §1

## Cc1ccc(C(C)C)cc1.O=C(C=C([O-])C(F)(F)F)[c-]1cccc1.[Cl-].[Fe+2].[Ru+2].c1cc[cH-]c1 [Compound 1, [(η^6-p-cymene)Ru(1,1,1-trifluoro-4-oxo-4-ferrocenyl-but-2-en-2-olate)Cl]]
[1]
  IC50 in MEF-Bax/Bak^−/− compared to MEF-Bax/Bak^+/+ cells: statistically similar
HeLa cells [2]; 4 h
  fold higher accumulation than 3: 3.5 fold
  times lower cellular accumulation compared to 4: 1.6 times
  whole cell uptake: 57 ± 9.7 pmol/10^6 cells
HeLa cells [2]; 4 h exposure
  whole cell uptake: 57.0 ± 9.7 picomole Ru/10^6 cells
Zebrafish embryos; 72 hpf, up to 40 μM
  morphology / visible toxic effects on embryos: morphologically indistinguishable from untreated control embryos; also recorded: did not show any visible toxic effects
Zebrafish embryos; treated at 26 hpf, even at 40 μM dose
  animal viability at 72 hpf: 100%
HeLa cells [3]; 5 and 10 μM
  effect on number of viable cells: time-dependent antiproliferative effect
HeLa cells [3]; 20 and 40 μM
  effect on number of viable cells: exerted antitumor activity by killing cells
HeLa [4]
  IC50: 38 ± 3 µM
[5]; 10-40 μM
  unfolded (polyubiquitinated) proteins: dose-dependent upregulation of unfolded proteins
[5]
  IRE1α and ATF6 levels: significant upregulation of both IRE1α and ATF6
  p-elF2α level (PERK arm): did not increase the level of the downstream protein p-elF2α
HeLa [6]; HeLa cells, 72 h MTT
  fold higher potency compared to oxaliplatin: 1.6 fold
HeLa [6]; read-out: IC50 HeLa, 72 h continuous exposure, MTT assay
  IC50: 1.3 ± 0.3 µM
[7]
  metalation of genomic DNA: comparable with that of the classical DNA-targeted Pt drug cisplatin
[8]
  stability in DMSO: no change was detected in the ^1H NMR spectrum up to 48 h
  stability in DMSO-d6/D2O containing 100 mM NaCl: no significant spectral changes were observed up to 48 h
Cyclic voltammetry
  oxidation potential (vs Fc^+/0): 321 mV
ER of HeLa cells
  ER dilation and vacuole formation: ER dilation and/or vacuole formation were not observed
ΔΨm of HeLa cells
  effect on ΔΨm (JC-1 red/green): dramatic decrease in ΔΨm
[9]
  Ru in mitochondria relative to Pt in mitochondria of cisplatin-treated cells: ~ 4 fold
A2780 [10]
  IC50: 7.2 ± 0.3 µM
[11]
  acidic vesicular organelles: did not cause formation and promotion of acidic vesicular organelles
[12]
  ratio of LC3-II/LC3-I: no increase in the ratio of LC3-II/LC3-I
[13]
  level of O2•− radicals relative to untreated control: ~ 19 fold
A2780 [14]; A2780 cells
  fold more potent compared to Ru1, Ru3 and Ru4: 3−18 fold
A2780 [14]; read-out: IC50 A2780, 72 h continuous exposure, MTT assay
  IC50: 2.5 ± 0.3 µM
